Reference: ChEMBL document CHEMBL1129951, “Synthesis and antitumor evaluation of new thiazolo[5,4-b]quinoline derivatives” (J Med Chem, 1997)

What was measured:
[1] = tested on: A549; assay: In vitro cytotoxicity against A-549 (human lung carcinoma) cell line.; type: functional, cell-based
Summary of the method: (§1)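 Growth-inhibition screen adapted from Bergeron et al. Cells were kept in exponential growth in EMEM with 5% FCS, 10^-2 M sodium bicarbonate, penicillin G and streptomycin (0.1 g/L each) and 2.0 mM L-glutamine. P-388 was grown as a suspension and seeded at 1 × 10^4 cells/well. A-549 and HT-29 were grown as monolayers and seeded at 2 × 10^4 cells/well.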

[2] = pKa value was determined by differential pulse polarography; type: physicochemical
[3] = tested on: HT-29; assay: In vitro cytotoxicity against HT-29 (human colon) cell line.; type: functional, cell-based; summary of the method: as §1
[4] = tested on: P388; assay: In vitro cytotoxicity against P-388 (mouse leukemia) cell line.; type: functional, cell-based; summary of the method: as §1

Row | SMILES | pKa [2] | IC50 [1] [µM] | IC50 [3] [µM] | IC50 [4] [µM]
1 | Cc1ccc2nc3sc(N4CCN(C)CC4)nc3c(O)c2c1 | 10 | 29.6 | 17 | 16.9
2 | CCN(CC)CCCNc1c2ccccc2nc2sc(SC)nc12 | 7.5 | 6 | 6 | 6
3 | CN1CCN(c2nc3c(O)c4ccccc4nc3s2)CC1 | 8.6 | 18.8 | 18.8 | 18.8
4 | CSc1nc2c(O)c3ccccc3nc2s1 | 5.9 | > 70.2 | > 70.2 | > 70.2
5 | CS(=O)(=O)c1nc2c(O)c3ccccc3nc2s1 | 5.2 | 32.4 | 32.4 | 32.4
6 | CCN(CC)CCNc1nc2c(O)c3ccccc3nc2s1 | 9.3 | 7.22 | 7.22 | 5.76
7 | CSc1nc2c(N(C)CCCN(C)C)c3ccccc3nc2s1 | 6.5 | 12.1 | 12.1 | 12.1
8 | CCN(CC)CCCNc1c2cc(C)ccc2nc2sc(SC)nc12 | 7.9 | 5.4 | 5.4 | 5.4
9 | CCN(CC)CCNc1nc2c(O)c3cc(C)ccc3nc2s1 | 8.4 | 5.6 | 3.3 | 3.3

The next lines start with results.

Row | pKa [2] | SMILES | IC50 [1] [µM] | IC50 [3] [µM] | IC50 [4] [µM]
10 | 5.7 | CSc1nc2c(O)c3cc(F)ccc3nc2s1 | > 66.1 | > 66.1 | > 66.1
11 | 4 | Cc1ccc2nc3sc(S(C)(=O)=O)nc3c(O)c2c1 | > 60.4 | > 60.4 | > 60.4
12 | 4.6 | CSc1nc2c(O)c3cc(C)ccc3nc2s1 | > 66.9 | > 66.9 | > 66.9
13 | 5.5 | CS(=O)(=O)c1nc2c(O)c3cc(F)ccc3nc2s1 | 6 | 6 | 6
14 | 8 | CN1CCN(c2nc3c(O)c4cc(F)ccc4nc3s2)CC1 | > 56.4 | > 56.4 | > 56.4
15 | 8.3 | CCN(CC)CCNc1nc2c(O)c3cc(F)ccc3nc2s1 | 2.9 | 5 | 1.65
16 | 5.9 | Oc1c2ccccc2nc2sc(Cl)nc12 | 11.6 | 11.6 | 5.3
17 | 4.9 | Oc1c2cc(F)ccc2nc2sc(Cl)nc12 | 7.4 | 7.4 | 7.4
18 | 5 | Cc1ccc2nc3sc(Cl)nc3c(O)c2c1 | 34.6 | 34.6 | 34.6
